A word on the EC50: it is the concentration that produces a half-maximal response. Broadly, the Papp A→B is the apparent permeability from the apical to the basolateral side of a cell layer. Broadly, the half-life is the time in which the quantity being followed falls by half. Higher therefore signals slow loss.

Data on 7 molecules can be found in ChEMBL document CHEMBL3102798, “Stapled Vasoactive Intestinal Peptide (VIP) Derivatives Improve VPAC2 Agonism and Glucose-Dependent Insulin Secretion” (ACS Med Chem Lett, 2013).

Data set [1] concerns Pancreatic islet. The data set is described as follows: Induction of 8 mM glucose-induced insulin secretion in Han Wistar rat pancreatic islets at 100 nM after 2 hrs by HTRF assay. It is filed as functional. The method in brief:
(§1)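 Isolated rat pancreatic islets were incubated with peptide in 8 mM glucose, and insulin secretion was measured. Data are mean ±SE (n > 3), and significance was tested against vehicle-treated samples.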
(In general: Time-resolved FRET reads energy transfer from a long-lived donor to a nearby acceptor.)

Data set [2] deals with Pancreatic islet. The data set is described as follows: Induction of 8 mM glucose-induced insulin secretion in Han Wistar rat pancreatic islets at 1 to 100 nM after 2 hrs by HTRF assay. It is filed as functional. The method in brief:
as §1

Data set [3] relates to Pancreatic islet. The data set can be described thus: Induction of 8 mM glucose-induced insulin secretion in Han Wistar rat pancreatic islets after 2 hrs by HTRF assay. Format: functional. The gist of the method: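 Isolated rat pancreatic islets were incubated with 8 mM glucose plus peptide over a range of concentrations, and secreted insulin was measured. Data are mean (±SE), n > 3, and were compared with vehicle-treated samples (p < 0.05, 0.01, 0.001).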

Data set [4] addresses T1, Vasoactive intestinal polypeptide receptor 2 (Homo sapiens, UniProt P41587).
T1 sequence (P41587 whole entry): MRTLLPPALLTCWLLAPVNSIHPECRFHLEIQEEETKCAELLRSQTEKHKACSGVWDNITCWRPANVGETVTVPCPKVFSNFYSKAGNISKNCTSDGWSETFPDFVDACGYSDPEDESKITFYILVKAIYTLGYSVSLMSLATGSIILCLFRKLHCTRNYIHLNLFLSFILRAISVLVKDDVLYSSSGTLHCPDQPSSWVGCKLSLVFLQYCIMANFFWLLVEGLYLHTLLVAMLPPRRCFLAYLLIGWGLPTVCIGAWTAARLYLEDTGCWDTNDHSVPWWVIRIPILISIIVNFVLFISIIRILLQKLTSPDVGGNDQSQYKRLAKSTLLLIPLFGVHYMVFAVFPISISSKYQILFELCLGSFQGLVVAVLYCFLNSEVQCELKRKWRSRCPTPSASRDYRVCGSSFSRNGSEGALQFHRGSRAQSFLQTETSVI
The data set is described as follows: Agonist activity at human VPAC2 expressed in CHO Flp-in cells assessed as accumulation of cAMP after 30 mins by TR-FRET assay. Format: functional, cell-based.

Data set [5] has as its system Pancreatic islet. The data set can be described thus: Induction of 8 mM glucose-induced insulin secretion in Han Wistar rat pancreatic islets at 10 to 100 nM after 2 hrs by HTRF assay. Format: functional. The gist of the method:
as §1

A short description of data set [6]: Apparent passive permeability across apical to basolateral side in human Caco2 cells at 10 uM after 30 to 60 mins by LC/MS analysis. It is filed as ADME, cell-based. The following applies: Caco-2. Background: Caco-2 cells form a polarised layer with tight junctions and transporters.
The nature of data set [7]: Stability of the compound in phosphate buffer assessed as compound remaining at pH 7.4 after 15 mins by LC-MS-MS analysis in presence of trypsin. Format: ADME. The settings on record: phosphate buffer with trypsin, read-out: Stability.
Data set [8] in a line: Half life in human at 3.3 pmol/kg/min, iv administered as infusion. Format: ADME, organism-based. The following applies: in vivo.

Activity calls are given as the source filed them. No cut-off for these calls is given here. Bridge positions count the residues as written; N and C are the ends. Peptide text beside a SMILES is read from it.

As for `C=CCCC[C@](C)(NC(=O)[C@H](CCC(N)=O)NC(=O)[C@H](CCCCN)NC(=O)[C@H](CCCNC(=N)N)NC(=O)[C@](C)(CCCC=C)NC(=O)[C@H](CCCNC(=N)N)NC(=O)[C@@H](NC(=O)[C@H](Cc1ccc(O)cc1)NC(=O)[C@H](CC(N)=O)NC(=O)[C@H](CC(=O)O)NC(=O)[C@@H](NC(=O)[C@H](Cc1ccccc1)NC(=O)[C@@H](NC(=O)[C@H](C)NC(=O)[C@H](CC(=O)O)NC(=O)[C@H](CO)NC(=O)[C@@H](N)Cc1cnc[nH]1)C(C)C)[C@@H](C)O)[C@@H](C)O)C(=O)N[C@@H](C)C(=O)N[C@H](C(=O)N[C@@H](CCCCN)C(=O)N[C@@H](CCCCN)C(=O)N[C@@H](Cc1ccc(O)cc1)C(=O)N[C@@H](CC(C)C)C(=O)N[C@@H](CC(N)=O)C(=O)N[C@@H](CO)C(=O)N[C@H](C(=O)N[C@@H](CC(C)C)C(=O)N[C@@H](CC(N)=O)C(=O)NCC(=O)N[C@@H](CCCCN)C(=O)O)[C@@H](C)CC)C(C)C`, in the data set with Pancreatic islet [1], the outcome was Active.
On to H-HSDAVFTDNYTRLRKQIAVKKYLNSILNGK-OH, for which the result in the data set on Pancreatic islet [2] was Active.
Turning to `CC[C@H](C)[C@H](NC(=O)[C@H](Cc1ccccc1)NC(=O)[C@H](CCC(=O)O)NC(=O)[C@H](CCCCN)NC(=O)[C@H](C)NC(=O)[C@H](C)NC(=O)[C@H](CCC(N)=O)NC(=O)CNC(=O)[C@H](CCC(=O)O)NC(=O)[C@H](CC(C)C)NC(=O)[C@H](Cc1ccc(O)cc1)NC(=O)[C@H](CO)NC(=O)[C@H](CO)NC(=O)[C@@H](NC(=O)[C@H](CC(=O)O)NC(=O)[C@H](CO)NC(=O)[C@@H](NC(=O)[C@H](Cc1ccccc1)NC(=O)[C@@H](NC(=O)CNC(=O)[C@H](CCC(=O)O)NC(=O)[C@H](C)NC(=O)[C@@H](N)Cc1c[nH]cn1)[C@@H](C)O)[C@@H](C)O)C(C)C)C(=O)N[C@@H](C)C(=O)N[C@@H](Cc1c[nH]c2ccccc12)C(=O)N[C@@H](CC(C)C)C(=O)N[C@H](C(=O)N[C@@H](CCCCN)C(=O)NCC(=O)N[C@@H](CCCN=C(N)N)C(=O)NCC(=O)O)C(C)C`, the Activity entry in the data set on Pancreatic islet [3] was “Dose-dependent effect”.
Consider `CC[C@H](C)[C@H](NC(=O)[C@H](CO)NC(=O)[C@H](CC(N)=O)NC(=O)[C@H](CC(C)C)NC(=O)[C@H](Cc1ccc(O)cc1)NC(=O)[C@@H]1CCCCNC(=O)CC[C@H](NC(=O)[C@H](CCC(N)=O)NC(=O)[C@H](CCCCN)NC(=O)[C@H](CCCNC(=N)N)NC(=O)[C@H](CC(C)C)NC(=O)[C@H](CCCNC(=N)N)NC(=O)[C@@H](NC(=O)[C@H](Cc2ccc(O)cc2)NC(=O)[C@H](CC(N)=O)NC(=O)[C@H](CC(=O)O)NC(=O)[C@@H](NC(=O)[C@H](Cc2ccccc2)NC(=O)[C@@H](NC(=O)[C@H](C)NC(=O)[C@H](CC(=O)O)NC(=O)[C@H](CO)NC(=O)[C@@H](N)Cc2cnc[nH]2)C(C)C)[C@@H](C)O)[C@@H](C)O)C(=O)N[C@@H](C)C(=O)N[C@@H](C(C)C)C(=O)N[C@@H](CCCCN)C(=O)N1)C(=O)N[C@@H](CC(C)C)C(=O)N[C@@H](CC(N)=O)C(=O)NCC(=O)N[C@@H](CCCCN)C(=O)O` (H-HSDAVFTDNYTRLRKQEAVKKYLNSILNGK-OH; lactam 17-21), for which, in data set [4], the half-maximal effective concentration (EC50) is 0.1 nM. Further, the result with Pancreatic islet [5] was Active. In data set [6], the Papp A→B at 10 µM was less than 0.1 ×10⁻⁶ cm/s. Moreover, the remaining at 0.25 h in data set [7] is 0.4%.
Consider H-HSDAVFTDNYTRLRKQEAVKKYLNSILNGK-OH, for which the EC50 in data set [4] is 0.38 nM. The apical-to-basolateral permeability (Papp A→B) at 10 µM in data set [6] was less than 0.1 ×10⁻⁶ cm/s. For the same molecule, in data set [7], the remaining at 0.25 h stood at 0.9%. In addition, the result in the data set on Pancreatic islet [1] was Active.
For the molecule `CC[C@H](C)[C@H](NC(=O)[C@H](CO)NC(=O)[C@H](CC(N)=O)NC(=O)[C@H](CC(C)C)NC(=O)[C@H](Cc1ccc(O)cc1)NC(=O)[C@H](CCCCN)NC(=O)[C@H](CCCCN)NC(=O)[C@@H](NC(=O)[C@H](C)NC(=O)[C@H](CCSC)NC(=O)[C@H](CCC(N)=O)NC(=O)[C@H](CCCCN)NC(=O)[C@H](CCCN=C(N)N)NC(=O)[C@H](CC(C)C)NC(=O)[C@H](CCCN=C(N)N)NC(=O)[C@@H](NC(=O)[C@H](Cc1ccc(O)cc1)NC(=O)[C@H](CC(N)=O)NC(=O)[C@H](CC(=O)O)NC(=O)[C@@H](NC(=O)[C@H](Cc1ccccc1)NC(=O)[C@@H](NC(=O)[C@H](C)NC(=O)[C@H](CC(=O)O)NC(=O)[C@H](CO)NC(=O)[C@@H](N)Cc1c[nH]cn1)C(C)C)[C@@H](C)O)[C@@H](C)O)C(C)C)C(=O)N[C@@H](CC(C)C)C(=O)N[C@@H](CC(N)=O)C(N)=O`, the Papp A→B at 10 µM in data set [6] was less than 0.1 ×10⁻⁶ cm/s. Moreover, the remaining at 0.25 h in data set [7] amounted to 0.5%. The molecule further came in with a half-life in data set [8] of less than 1 min.
`CC[C@H](C)[C@H](NC(=O)[C@H](CO)NC(=O)[C@H](CC(N)=O)NC(=O)[C@H](CC(C)C)NC(=O)[C@H](Cc1ccc(O)cc1)NC(=O)[C@H](CCCCN)NC(=O)[C@H](CCCCN)NC(=O)[C@@H](NC(=O)[C@H](C)NC(=O)[C@H](CCSC)NC(=O)[C@H](CCC(N)=O)NC(=O)[C@H](CCCCN)NC(=O)[C@H](CCCNC(=N)N)NC(=O)[C@H](CC(C)C)NC(=O)[C@H](CCCNC(=N)N)NC(=O)[C@@H](NC(=O)[C@H](Cc1ccc(O)cc1)NC(=O)[C@H](CC(N)=O)NC(=O)[C@H](CC(=O)O)NC(=O)[C@@H](NC(=O)[C@H](Cc1ccccc1)NC(=O)[C@@H](NC(=O)[C@H](C)NC(=O)[C@H](CC(=O)O)NC(=O)[C@H](CO)NC(=O)[C@@H](N)Cc1cnc[nH]1)C(C)C)[C@@H](C)O)[C@@H](C)O)C(C)C)C(=O)N[C@@H](CC(C)C)C(=O)N[C@@H](CC(N)=O)C(=O)O`: the Activity entry with Pancreatic islet [3] is “Dose-dependent effect”.
